Bioassay records from PubChem.
T cruzi growth-1 – inhibitors of T. cruzi proliferation | AID 624255 | T. cruzi beta-gal in NIH3T3, GalScreen luminescence, 90 h | 5.9% of 77,000 active | inhibition, % at 8.34 µM;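 active = mean inhibition above about 93%, with at least 55% of replicates each passing it, limit read from the data, passing the limit was not always enough; inconclusive = only one of those two conditions holds; inactive = neither condition holds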
Pf Dd2 growth – blocks growth of Plasmodium falciparum Dd2 parasites | P. falciparum Dd2 growth, SYBR Green, 72 h; hits give low values | activity change, % at 10 µM | 2.3% of 94,000 active | AID 1159554; in the data active = activity change below about -80%; inconclusive = no clear call, values can overlap the other calls
GASC1 inh – KDM4C (human) demethylase inhibition; Q9H3R0; GST-KDM4C 2-372, H3K9me3 peptide, LANCE TR-FRET; inhibition, % at 12.5 µM; 0.15% of 96,000 active;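 active = mean replicate inhibition above about 25%, with at least 55% of replicates also reaching it, limit read from the data, passing the limit was not always enough; inconclusive = only one of those two conditions met; inactive = neither condition met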
Target sequence (Q9H3R0 2-372 limits assumed): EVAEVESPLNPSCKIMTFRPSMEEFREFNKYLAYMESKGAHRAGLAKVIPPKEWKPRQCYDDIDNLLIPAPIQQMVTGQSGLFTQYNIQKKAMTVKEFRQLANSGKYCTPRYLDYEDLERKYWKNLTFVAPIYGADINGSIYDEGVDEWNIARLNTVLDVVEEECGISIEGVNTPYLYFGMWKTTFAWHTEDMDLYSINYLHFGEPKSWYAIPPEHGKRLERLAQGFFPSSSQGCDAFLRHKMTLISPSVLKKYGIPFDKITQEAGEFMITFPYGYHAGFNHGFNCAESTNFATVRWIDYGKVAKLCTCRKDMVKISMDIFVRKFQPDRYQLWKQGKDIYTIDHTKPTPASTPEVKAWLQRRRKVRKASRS
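System – N-terminal GST-fused human GASC-1 (KDM4C) fragment, residues 2-372 · Input – enzyme final amount 10 nM · Technique – LANCE TR-FRET, Eu antibody, ULight-streptavidin, EDTA, ex 340 nm, em 618/671 nm · Medium – HEPES buffer, pH 7.5, plus ascorbate · Incubation – enzyme reaction 30 min, then detection 60 min, both room temperature · Reagent – H3K9me3 peptide with Fe(II)/2OG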
IDH1 R132H inh – IDH1 R132H (human) inhibition; O75874; 0.18% of 70,000 active; inhibition, % at 10 µM; IDH1 R132H reductase, diaphorase/resazurin fluorescence, 60 min; AID 624101; in the data active = inhibition above about 34%; inconclusive = no clear call, values can overlap the other calls; inactive = below about 11%
T cruzi growth-2 – blocks T. cruzi growth in NIH3T3 host cells | shares compounds with T cruzi growth-1 | T. cruzi beta-gal in NIH3T3, GalScreen luminescence, 90 h | inhibition, % at 8.35 µM | 72% of 5,600 active | AID 651739;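 active = mean replicate inhibition above about 95% and at least 55% of replicates individually reaching it, limit read from the data; inconclusive = only one of the two criteria is met; inactive = neither criterion is met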
T cruzi growth-3 – inhibitors of T. cruzi proliferation. shares compounds with T cruzi growth-1. T. cruzi beta-gal in NIH3T3, GalScreen luminescence, 90 h. inhibition, % at 2.09 µM. 21% of 5,600 active. AID 651740;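 active = mean inhibition above about 95%, with at least 55% of replicates also reaching it, limit read from the data; inconclusive = meets just one of the two conditions; inactive = meets neither condition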
3T3 cytotox – cytotoxicity in mouse NIH/3T3 fibroblasts; 14% of 5,600 active; NIH/3T3 viability, CellTiter-Glo ATP luminescence, 90 h; cytotoxicity (signal decrease), % at 8.35 µM; shares compounds with T cruzi growth-1; AID 651742;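 active = mean signal decrease across replicates above about 35% based on untreated-well scatter, with enough replicates individually passing, limit read from the data; inconclusive = no rule stated though some were filed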
NIH3T3 tox 2 – kills mouse NIH/3T3 fibroblasts | shares compounds with T cruzi growth-1 | 56% of 5,600 active | inhibition, % at 24.9 µM | NIH/3T3 viability, CellTiter-Glo ATP luminescence, 90 h;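 active = mean loss of cell viability signal at or above a set limit, and enough replicates individually reaching it; inconclusive = meets only the mean limit or only the replicate share; inactive = meets neither condition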
A number is an active result; – = inactive; ? = inconclusive; · = no result shown; ! = a repeat was not active. A selection: hits, their analogues and other compounds. The true share with any hit is near 5.8%.

SMILES	T cruzi growth-1	Pf Dd2 growth	GASC1 inh	IDH1 R132H inh	T cruzi growth-2	T cruzi growth-3	3T3 cytotox	NIH3T3 tox 2
CC(C)C#Cc1ccc([C@H]2[C@H](CO)N3CCCCN(C(=O)c4ccc5c(c4)OCO5)C[C@@H]23)cc1	–	–	–	·	·	·	·	·
COc1ccc(-c2ccc3c(c2)O[C@H](CN(C)C(C)=O)[C@@H](C)CN([C@@H](C)CO)S3(=O)=O)cc1	–	–	–	–	·	·	·	·
Cc1ccccc1-c1ccc([C@H]2[C@H]3CN(C(=O)Nc4cccc(F)c4)CCCCN3[C@H]2CO)cc1	–	–	–	·	·	·	·	·
CN(C)C(=O)[C@@H]1[C@@H](CO)[C@@H]2Cn3c(ccc(-c4cccc(F)c4)c3=O)[C@H]1N2CCc1ccccc1	–	–	–	·	·	·	·	·
O=C(NC1CCC1)[C@@H]1[C@@H](CO)[C@@H]2Cn3c(ccc(-c4cccc(F)c4)c3=O)[C@H]1N2Cc1cocn1	100	·	–	·	–	–	–	–
C[C@@H]1CN([C@@H](C)CO)C(=O)CCCn2nncc2CO[C@H]1CN(C)Cc1ccc(C(=O)Nc2ccccc2N)cc1	110	–	–	·	101	107	–	36
COc1ccc(-c2ccc3c(c2)[C@@H]2[C@@H](CCN2C(=O)c2cnccn2)[C@H](CO)N3)cc1	?	–	–	·	112	–	–	–
Cc1ccc(-c2ccc3c(c2)O[C@H](CN(C)Cc2ccc(F)cc2)[C@@H](C)CN([C@H](C)CO)S3(=O)=O)cc1	98	–	–	–	102	100	46	104
C[C@H]1CN([C@@H](C)CO)S(=O)(=O)c2ccc(C#CC3CCCC3)cc2O[C@@H]1CN(C)C(=O)Cc1ccncc1	122	–	–	·	105	–	–	101
Cn1c(SCC(=O)c2ccc(F)cc2)nnc1-c1ccc(NC(=O)c2ccccc2Br)cc1	·	·	·	–	·	·	·	·
Cc1ccc(S(=O)(=O)N(C)C[C@@H]2Oc3cc(-c4cccc(F)c4)ccc3S(=O)(=O)N([C@@H](C)CO)C[C@H]2C)cc1	123.6	–	–	–	101.8	107.0	47.8	55.2
N#C[C@@H]1[C@@H](c2ccccc2)[C@H](CO)N1C(=O)Cc1ccccc1	100.4	–	–	·	–	–	–	–
C/C=C/c1ccc([C@@H]2[C@@H](CO)N(c3ncc(CC)s3)[C@H]2C#N)cc1	99.0	–	–	·	–	–	–	–
Cc1ccc(S(=O)(=O)N(C)C[C@H]2OCCCC[C@@H](C)Oc3ccc(NC(=O)Nc4ccc5c(c4)OCO5)cc3C(=O)N([C@@H](C)CO)C[C@H]2C)cc1	·	–	–	–	·	·	·	·
O=C(O)CCCCCC(=O)N/N=C/c1cc(O)ccc1Br	·	·	·	–	·	·	·	·
CC(C)CC#Cc1ccc2c(c1)O[C@H](CN(C)C(=O)Cc1ccncc1)[C@@H](C)CN([C@@H](C)CO)S2(=O)=O	?	–	–	–	·	·	·	·
COc1ccc(NC(=O)Nc2ccc3c(c2)C(=O)N([C@@H](C)CO)C[C@H](C)[C@@H](CN(C)Cc2ccc4c(c2)OCO4)OCCCC[C@H](C)O3)cc1	?	–	–	·	103	–	–	105
C[C@H]1CN([C@@H](C)CO)C(=O)c2cc(NC(=O)Nc3ccc4c(c3)OCO4)ccc2O[C@H]1CN(C)Cc1ccc(Oc2ccccc2)cc1	117	–	–	–	109	–	–	41
Cc1ccccc1S(=O)(=O)N1[C@H](C#N)[C@@H](c2ccc(-c3ccccc3)cc2)[C@@H]1CO	–	–	–	·	·	·	·	·
CCCN(C)C[C@@H]1OCCCC[C@@H](C)Oc2ccc(NS(=O)(=O)c3ccc(OC)cc3)cc2C(=O)N([C@@H](C)CO)C[C@@H]1C	·	·	–	–	·	·	·	·
C[C@@H]1CN([C@H](C)CO)C(=O)c2cc(NC(=O)Cc3ccccc3)ccc2O[C@@H]1CN(C)Cc1ccc(Cl)c(Cl)c1	109	–	–	–	109	–	–	93
CCCNC(=O)N1CCC2(CC1)CN(Cc1cccc(OC)c1)[C@H](CO)c1[nH]c3cc(OC)ccc3c12	·	–	–	·	·	·	·	·
CCn1c(NCc2ccccc2O)nc2ccccc21	·	·	·	–	·	·	·	·
Cc1ccc(S(=O)(=O)N(C)C[C@H]2OCCCC[C@H](C)Oc3ccc(NC(=O)Nc4ccc5c(c4)OCO5)cc3C(=O)N([C@H](C)CO)C[C@@H]2C)cc1	·	–	–	·	·	·	·	·
CN(C)C(=O)c1cccc(-c2ccc3c(c2)[C@H]2[C@H](CCN2C(=O)C2CC2)[C@H](CO)N3)c1	99	–	–	·	105	–	–	–
SMILES	T cruzi growth-1	Pf Dd2 growth	GASC1 inh	IDH1 R132H inh	T cruzi growth-2	T cruzi growth-3	3T3 cytotox	NIH3T3 tox 2
COc1ccc(-c2ccc3c(c2)O[C@H](CN(C)C(=O)c2ccccc2F)[C@@H](C)CN([C@@H](C)CO)S3(=O)=O)cc1	106	–	–	–	105	–	–	54
C[C@H]1CN([C@@H](C)CO)S(=O)(=O)c2ccc(C3=CCCC3)cc2O[C@H]1CN(C)Cc1ccncc1	105.0	–	–	–	102.2	–	–	31.3
C[C@@H]1CN([C@H](C)CO)S(=O)(=O)c2ccc(C#CC3CCCC3)cc2O[C@H]1CN(C)S(C)(=O)=O	–	–	–	–	·	·	·	·
C[C@@H]1CN([C@H](C)CO)S(=O)(=O)c2ccc(C#CCN(C)C)cc2O[C@H]1CN(C)CC1CCCC1	104	–	–	–	107	–	–	104
C[C@@H]1CCCCO[C@@H](CN(C)C(=O)Nc2cccc3ccccc23)[C@@H](C)CN([C@H](C)CO)C(=O)c2cc(NS(=O)(=O)c3ccc(Cl)cc3)ccc2O1	–	–	–	–	·	·	·	·
O=C(Nc1cccc(F)c1)N1CCCCN2[C@H](CO)[C@@H](c3ccc(-c4ccccc4F)cc3)[C@@H]2C1	–	–	–	·	·	·	·	·
C[C@H]1CN([C@@H](C)CO)C(=O)c2cccc(NC(=O)c3ccncc3)c2O[C@@H]1CN(C)Cc1ccc(C(=O)Nc2ccccc2N)cc1	97.6	–	–	–	107.6	100.8	–	46.5
CS(=O)(=O)N(CC(=O)Nc1ccccc1C(=O)O)c1ccc(F)cc1	·	·	·	–	·	·	·	·
C[C@@H]1CCCCO[C@H](CN(C)Cc2ccc(C(F)(F)F)cc2)[C@@H](C)CN([C@H](C)CO)C(=O)c2cc(NC(=O)Nc3ccc(C(F)(F)F)cc3)ccc2O1	99	–	–	–	105	112	–	–
COc1ccccc1C#Cc1ccc([C@H]2[C@@H](CO)N3CCCCN(C(=O)C4CC4)C[C@@H]23)cc1	110.4	–	·	·	103.7	–	56.7	47.3
C[C@@H]1CN([C@H](C)CO)C(=O)c2cccc(NC(=O)Nc3ccc(C(F)(F)F)cc3)c2O[C@@H]1CN(C)Cc1ccccc1	–	–	–	·	·	·	·	·
N#C[C@@H]1[C@@H](c2ccc(-c3ccccc3F)cc2)[C@H](CO)N1C(=O)Cc1ccccc1	–	–	–	·	·	·	·	·
CC(C)CC#Cc1ccc2c(c1)O[C@@H](CN(C)C(=O)CC1CC1)[C@@H](C)CN([C@@H](C)CO)S2(=O)=O	·	–	–	–	·	·	·	·
